Data taken from ChEMBL document CHEMBL4715736, “Identification of anticancer agents based on the thieno[2,3-b]pyridine and 1H-pyrazole molecular scaffolds” (2016).

What was measured:
Format in all cases: functional
[1] = system: NCI-H460; assay: Growth inhibition of human NCI-H460 cells assessed as cell growth at 100 uM incubated for 48 hrs by sulforhodamine B assay relative to control; settings: read-out: Activity
[2] = system: ACHN; assay: Growth inhibition of human ACHN cells assessed as cell growth at 0.01 uM incubated for 48 hrs by sulforhodamine B assay relative to control; settings: read-out: Activity
[3] = system: IGROV-1; assay: Growth inhibition of human IGROV-1 cells assessed as cell growth at 0.1 uM incubated for 48 hrs by sulforhodamine B assay relative to control; settings: read-out: Activity
[4] = system: BT-549; assay: Growth inhibition of human BT-549 cells assessed as cell growth at 0.1 uM incubated for 48 hrs by sulforhodamine B assay relative to control; settings: read-out: Activity
[5] = system: SK-MEL-2; assay: Growth inhibition of human SK-MEL-2 cells assessed as cell growth at 0.1 uM incubated for 48 hrs by sulforhodamine B assay relative to control; settings: read-out: Activity
[6] = system: OVCAR-8; assay: Growth inhibition of human OVCAR-8 cells assessed as cell growth at 0.1 uM incubated for 48 hrs by sulforhodamine B assay relative to control; settings: read-out: Activity
[7] = system: RXF 393; assay: Growth inhibition of human RXF 393 cells assessed as cell growth at 0.01 uM incubated for 48 hrs by sulforhodamine B assay relative to control; settings: read-out: Activity
[8] = system: HOP-62; assay: Growth inhibition of human HOP-62 cells assessed as cell growth at 0.1 uM incubated for 48 hrs by sulforhodamine B assay relative to control; settings: read-out: Activity
[9] = system: NCI-H522; assay: Growth inhibition of human NCI-H522 cells assessed as cell growth at 0.01 uM incubated for 48 hrs by sulforhodamine B assay relative to control; settings: read-out: Activity
[10] = system: SK-MEL-2; assay: Growth inhibition of human SK-MEL-2 cells assessed as cell growth at 100 uM incubated for 48 hrs by sulforhodamine B assay relative to control; settings: read-out: Activity
[11] = system: MDA-MB-231; assay: Growth inhibition of human MDA-MB-231 cells assessed as cell growth at 0.01 uM incubated for 48 hrs by sulforhodamine B assay relative to control; settings: read-out: Activity
[12] = system: ACHN; assay: Growth inhibition of human ACHN cells assessed as cell growth at 1 uM incubated for 48 hrs by sulforhodamine B assay relative to control; settings: read-out: Activity
[13] = system: T47D; assay: Growth inhibition of human T47D cells assessed as cell growth at 0.01 uM incubated for 48 hrs by sulforhodamine B assay relative to control; settings: read-out: Activity
[14] = system: SK-MEL-28; assay: Growth inhibition of human SK-MEL-28 cells assessed as cell growth at 100 uM incubated for 48 hrs by sulforhodamine B assay relative to control; settings: read-out: Activity
[15] = system: K562; assay: Growth inhibition of human K562 cells assessed as cell growth at 0.1 uM incubated for 48 hrs by sulforhodamine B assay relative to control; settings: read-out: Activity
[16] = system: NCI/ADR-RES; assay: Growth inhibition of human NCI/ADR-RES cells assessed as cell growth at 100 uM incubated for 48 hrs by sulforhodamine B assay relative to control; settings: read-out: Activity
[17] = system: MOLT-4; assay: Growth inhibition of human MOLT-4 cells incubated for 48 hrs by sulforhodamine B assay; settings: for CC50: read-out: LC50 (the source's name)
Method in brief: (§1)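 NCI60 panel at the NCI Developmental Therapeutics Program. Only compounds active in the 10 µM screen went to dose-response testing. GI50, the concentration giving 50% of maximal inhibition of proliferation, and TGI, the concentration giving total growth inhibition, were derived from the dose-response curves.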

[18] = system: UACC-62; assay: Growth inhibition of human UACC-62 cells incubated for 48 hrs by sulforhodamine B assay
Method in brief: (§2)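 NCI DTP 60-line human tumour panel. Dose-response curves were run only for ligands active in the initial 10 µM screen. GI50 (concentration giving 50% of maximal inhibition of proliferation) and TGI (concentration giving total growth inhibition) were derived from these curves.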

[19] = system: OVCAR-4; assay: Growth inhibition of human OVCAR-4 cells incubated for 48 hrs by sulforhodamine B assay; settings: for CC50: read-out: LC50 (the source's name); method in brief: as §2
[20] = system: IGROV-1; assay: Growth inhibition of human IGROV-1 cells assessed as cell growth at 100 uM incubated for 48 hrs by sulforhodamine B assay relative to control; settings: read-out: Activity
[21] = system: NCI-H226; assay: Growth inhibition of human NCI-H226 cells incubated for 48 hrs by sulforhodamine B assay; settings: for CC50: read-out: LC50 (the source's name); method in brief: as §1
[22] = system: UACC-257; assay: Growth inhibition of human UACC-257 cells assessed as cell growth at 0.01 uM incubated for 48 hrs by sulforhodamine B assay relative to control; settings: read-out: Activity
[23] = system: Malme-3M; assay: Growth inhibition of human Malme-3M cells assessed as cell growth at 0.01 uM incubated for 48 hrs by sulforhodamine B assay relative to control; settings: read-out: Activity
[24] = system: MDA-MB-435; assay: Growth inhibition of human MDA-MB-435 cells assessed as cell growth at 1 uM incubated for 48 hrs by sulforhodamine B assay relative to control; settings: read-out: Activity
[25] = system: COLO 205; assay: Growth inhibition of human COLO 205 cells assessed as cell growth at 0.01 uM incubated for 48 hrs by sulforhodamine B assay relative to control; settings: read-out: Activity
Method in brief: (§3)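 NCI Developmental Therapeutics Program NCI60 panel. Compounds that were active in the 10 µM one-dose screen went on to dose–response testing. Growth at each concentration is expressed relative to untreated control (100%). GI50 (concentration giving 50% of maximal inhibition of proliferation) and TGI (concentration giving total growth inhibition) were derived from the curves.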

[26] = system: UO-31; assay: Growth inhibition of human UO-31 cells incubated for 48 hrs by sulforhodamine B assay; settings: for CC50: read-out: LC50 (the source's name); method in brief: as §2
[27] = system: RPMI-8226; assay: Growth inhibition of human RPMI-8226 cells assessed as cell growth at 1 uM incubated for 48 hrs by sulforhodamine B assay relative to control; settings: read-out: Activity
[28] = system: COLO 205; assay: Growth inhibition of human COLO 205 cells assessed as cell growth at 100 uM incubated for 48 hrs by sulforhodamine B assay relative to control; settings: read-out: Activity; method in brief: as §3
[29] = system: LOX IMVI; assay: Growth inhibition of human LOX IMVI cells assessed as cell growth at 100 uM incubated for 48 hrs by sulforhodamine B assay relative to control; settings: read-out: Activity
[30] = system: A549; assay: Growth inhibition of human A549/ATCC cells incubated for 48 hrs by sulforhodamine B assay; settings: for CC50: read-out: LC50 (the source's name); method in brief: as §3
[31] = system: UACC-257; assay: Growth inhibition of human UACC-257 cells assessed as cell growth at 1 uM incubated for 48 hrs by sulforhodamine B assay relative to control; settings: read-out: Activity
[32] = system: MDA-MB-468; assay: Growth inhibition of human MDA-MB-468 cells assessed as cell growth at 1 uM incubated for 48 hrs by sulforhodamine B assay relative to control; settings: read-out: Activity
[33] = system: HOP-62; assay: Growth inhibition of human HOP-62 cells assessed as cell growth at 1 uM incubated for 48 hrs by sulforhodamine B assay relative to control; settings: read-out: Activity
[34] = system: IGROV-1; assay: Growth inhibition of human IGROV-1 cells incubated for 48 hrs by sulforhodamine B assay; method in brief: as §1

Work on `Cc1cccc(NC(=O)c2sc3nc4c(cc3c2N)C(=O)CCC4)c1` yielded a growth at 100 µM [1] of 7%, a growth at 0.01 µM [2] of 90% and a growth at 0.1 µM [3] of 86%. For the same molecule, the growth at 0.1 µM [4] was 74%, the growth at 0.1 µM [5] was 70% and the growth at 0.1 µM [6] was 98%. The growth at 0.01 µM [7] was 97%, the growth at 0.1 µM [8] was 69% and the growth at 0.01 µM [9] was 84%. The growth at 100 µM [10] was -74%, the growth at 0.01 µM [11] was 99% and the growth at 1 µM [12] was 49%. For the same molecule, the growth at 0.01 µM [13] was 79%, the growth at 100 µM [14] was -15% and the growth at 0.1 µM [15] was 44%. For the same molecule, the growth at 100 µM [16] was -3%, the TGI [17] was > 100 µM and the CC50 [17] was > 100 µM. For the same molecule, the GI50 [18] was 0.333 µM, the LC50 [18] was > 100 µM and the TGI [18] was ≥ 100 µM. The TGI [19] was ≥ 100 µM, the CC50 [19] was > 100 µM and the growth at 100 µM [20] was -4%. The GI50 [21] was 1.09 µM, the TGI [21] was > 100 µM and the CC50 [21] was > 100 µM. For the same molecule, the growth at 0.01 µM [22] was 82%, the growth at 0.01 µM [23] was 91% and the growth at 1 µM [24] was -61%. The growth at 0.01 µM [25] was 92%, the TGI [26] was ≥ 100 µM and the CC50 [26] was > 100 µM. It also gave a growth at 1 µM [27] of 36%, a growth at 100 µM [28] of -8% and a growth at 100 µM [29] of -75%. For the same molecule, the GI50 [30] was 0.3 µM, the TGI [30] was > 100 µM and the CC50 [30] was > 100 µM. It also gave a growth at 1 µM [31] of 53%, a growth at 1 µM [32] of 5% and a growth at 1 µM [33] of 30%. For the same molecule, the GI50 [34] was 0.662 µM, the LC50 [34] was > 100 µM and the TGI [34] was ≥ 100 µM.
Work on `COc1cccc(NC(=O)c2sc3nc4c(cc3c2N)CN(Cc2ccccc2)CC4)c1` yielded a growth at 100 µM [1] of -25%, a growth at 0.01 µM [2] of 97% and a growth at 0.1 µM [3] of 102%. For the same molecule, the growth at 0.1 µM [4] was 91%, the growth at 0.1 µM [5] was 112% and the growth at 0.1 µM [6] was 100%. For the same molecule, the growth at 0.01 µM [7] was 97%, the growth at 0.1 µM [8] was 86% and the growth at 0.01 µM [9] was 95%. For the same molecule, the growth at 100 µM [10] was -28%, the growth at 0.01 µM [11] was 107% and the growth at 1 µM [12] was 92%. It also gave a growth at 0.01 µM [13] of 90%, a growth at 100 µM [14] of -30% and a growth at 0.1 µM [15] of 101%. For the same molecule, the growth at 100 µM [16] was -26%, the GI50 [17] was 21.9 µM and the TGI [17] was > 100 µM. The CC50 [17] was > 100 µM, the GI50 [18] was 1.92 µM and the LC50 [18] was > 100 µM. The TGI [18] was 29.8 µM, the GI50 [19] was 2.68 µM and the TGI [19] was 19.7 µM. For the same molecule, the CC50 [19] was > 100 µM, the growth at 100 µM [20] was 4% and the GI50 [21] was 6.03 µM. For the same molecule, the TGI [21] was 38.3 µM, the CC50 [21] was > 100 µM and the growth at 0.01 µM [22] was 94%. For the same molecule, the growth at 0.01 µM [23] was 97%, the growth at 1 µM [24] was 4% and the growth at 0.01 µM [25] was 92%. The GI50 [26] was 3.27 µM, the TGI [26] was 32.3 µM and the CC50 [26] was > 100 µM. For the same molecule, the growth at 1 µM [27] was 84%, the growth at 100 µM [28] was -16% and the growth at 100 µM [29] was -15%. The GI50 [30] was 3.79 µM, the TGI [30] was 53.8 µM and the CC50 [30] was > 100 µM. The growth at 1 µM [31] was 78%, the growth at 1 µM [32] was 64% and the growth at 1 µM [33] was 74%. For the same molecule, the GI50 [34] was 18.5 µM, the LC50 [34] was > 100 µM and the TGI [34] was > 100 µM.
